Source: ChEMBL document CHEMBL3286351, “Antibacterial evaluation of structurally amphipathic, membrane active small cationic peptidomimetics: synthesized by incorporating 3-amino benzoic acid as peptidomimetic element” (Eur J Med Chem, 2014)
≈ marks a conversion by molar mass, not a printed value. Where a SMILES comes first, the peptide text is derived from it. [ ]: non-standard residue; d: D form. 3Abz = Nc1cccc(C(=O)O)c1; Orn = NCCC[CH](N)C(=O)O

Assays:
[1] = system: Staphylococcus epidermidis; test: Antibacterial activity against methicillin-resistant Staphylococcus epidermidis ATCC 51625 assessed as growth inhibition after 18 hrs by CLSI microdilution broth assay; format: functional; details: ATCC 51625, 18 h
Procedure, shortened: (§1)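 Modified CLSI broth microdilution in Mueller-Hinton broth. Wells held 90 µL of about 2 × 10^5 CFU/mL inoculum plus 10 µL of serially diluted peptidomimetic, range 0.7-100 µg/mL. Plates were incubated overnight with agitation at 37 °C and absorbance read at 600 nm after 18 h. Controls: inoculum without compound, and uninoculated broth. Run in triplicate.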

[2] = Induction of hemolysis in human RBC assessed as hemoglobin release after 1 hr by microtiter plate reader analysis; format: cell-based, Erythrocyte; details: for HC10: erythrocyte, 1 h; for HC50 at 1 h: red blood cells
Procedure, shortened: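 Freshly isolated human RBCs washed three times in PBS (35 mM phosphate, 150 mM NaCl, pH 7.2) and used as a 4% (v/v) suspension. Mixed 1:1 with twofold serial dilutions of compound, incubated 1 h at 37 °C without agitation, then centrifuged. Supernatant A540 read. PBS defined 0% and 1% Triton X-100 defined 100% lysis; HC50 and HC10 derived.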

[3] = Selectivity ratio of HC50 for hemolysis in human RBC to MIC for Staphylococcus aureus
HaCaT [4] = test: Cytotoxicity against human HaCaT cells assessed as decrease in cell viability after 24 hrs by MTT assay; format: cell-based
Procedure, shortened: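 HaCaT keratinocytes grown as a monolayer in DMEM with 10% FBS and penicillin/streptomycin, 37 °C, 5% CO2. Seeded 24 h, then exposed to compound for 24 h. MTT (5 mg/mL stock in PBS) added for 4 h; formazan dissolved in isopropanol and read at 570 nm. Growth inhibition calculated relative to medium-only controls. Two independent experiments in triplicate.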

HaCaT [5] = test: Cytotoxicity against human HaCaT cells at 100 to 500 ug/ml after 24 hrs by LDH release assay; format: cell-based
Procedure, shortened: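 HaCaT cells (DMEM with 10% FBS, 37 °C, 5% CO2) seeded for 24 h, then treated with varying concentrations for 24 h. LDH measured at 490 nm in both supernatant and trypsinized cell lysate with a non-radioactive kit. % release = supernatant/(supernatant + lysate) × 100. Two independent experiments in triplicate.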

Plasma = test: Stability in human plasma assessed as compound degradation after 24 hrs by RP-HPLC analysis; format: ADME, cell-free; details: 24 h
Procedure, shortened: (§2)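 Compound (1 mg/mL stock in water; 50 µL) added to 1 mL fresh heparinized human plasma and held at 37 °C. Samples taken at 30 min, 1, 2, 6, 12 and 24 h. Proteins precipitated with 95% ethanol, cooled at 4 °C for 15 min and centrifuged at 18,000 g. Supernatant analyzed by RP-HPLC with UV detection at 280 nm.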

[6] = Stability in human plasma assessed as compound degradation after 30 mins by RP-HPLC analysis; format: ADME, cell-free; details: read-out: Drug degradation; procedure, shortened: as §2
trypsin = test: Proteolytic stability assessed as trypsin (unknown origin)-mediated compound degradation by measuring compound remaining after 4 days by RP-HPLC analysis; format: ADME; details: human, trypsin; read-out: Stability
Procedure, shortened: (§3)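 Compound at 1 mg/mL in 0.1 M NH4HCO3 (pH 8.2) combined with trypsin or α-chymotrypsin solution (1 mg enzyme per 50 mL of the same buffer) at 37 °C. Aliquots taken over time and quenched with 10% formic acid. Remaining compound quantified by C18 RP-HPLC. An enzyme-free control was run for each test.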

alpha chymotrypsin = test: Proteolytic stability assessed as alpha chymotrypsin (unknown origin)-mediated compound degradation by measuring compound remaining after 4 days by RP-HPLC analysis; format: ADME; details: human, read-out: Stability; procedure, shortened: as §3
[7] = Retention time of the compound by HPLC analysis; format: physicochemical
Procedure, shortened: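 Analytical RP-HPLC on a C18 column (5 µm, 4.6 × 250 mm) at room temperature. Run a linear gradient of 0.5-60% acetonitrile containing 0.05% TFA against water containing 0.05% TFA at 0.5 mL/min.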

Escherichia coli = test: Antibacterial activity against Escherichia coli MTCC 723 assessed as growth inhibition after 18 hrs by CLSI microdilution broth assay; format: functional; details: MTCC 723, 18 h
Pseudomonas aeruginosa = test: Antibacterial activity against Pseudomonas aeruginosa MTCC 2295 assessed as growth inhibition after 18 hrs by CLSI microdilution broth assay; format: functional; details: MTCC 2295, 18 h
Staphylococcus aureus [8] = test: Antibacterial activity against Staphylococcus aureus MTCC 3160 assessed as growth inhibition after 18 hrs by CLSI microdilution broth assay; format: functional; details: MTCC 3160, 18 h
Bacillus subtilis = test: Antibacterial activity against Bacillus subtilis MTCC 2763 assessed as growth inhibition after 18 hrs by CLSI microdilution broth assay; format: functional; details: MTCC 2763, 18 h
Staphylococcus aureus [9] = test: Antibacterial activity against methicillin-resistant Staphylococcus aureus ATCC BAA-1720 assessed as growth inhibition after 18 hrs by CLSI microdilution broth assay; format: functional; details: ATCC BAA-1720, 18 h; procedure, shortened: as §1

Compound	MIC [1] [µg/mL]	HC10 [2] [µg/mL]	HC50 at 1 h [2] [µg/mL]	Selectivity ratio [3]	Activity (HaCaT [4])	Activity (HaCaT [5])	Stability (Plasma)	metabolised at 0.5 h [6] [%]	remaining at 96 h (trypsin) [%]	remaining at 96 h (alpha chymotrypsin) [%]	Retention_time [7] [min]	MIC (Escherichia coli) [µg/mL]	MIC (Pseudomonas aeruginosa) [µg/mL]	MIC (Staphylococcus aureus [8]) [µg/mL]	MIC (Bacillus subtilis) [µg/mL]	MIC (Staphylococcus aureus [9]) [µg/mL]
NCCCC(NC(=O)C(Cc1c[nH]c2ccccc12)NC(=O)C(Cc1c[nH]c2ccccc12)NC(=O)C(CCCN)NC(=O)C(N)Cc1c[nH]c2ccccc12)C(N)=O (stereo unspecified) (H-W[Orn]WW[Orn]-NH2; configuration not given here)	70 (≈ 87.1 µM)	65	225	4.5	Dose-dependent effect	Toxic	Stable	4.72	82	44	28.309	70 (≈ 87.1 µM)	150 (≈ 187 µM)	50 (≈ 62.2 µM)	120 (≈ 149 µM)	50 (≈ 62.2 µM)
NCCCC(NC(=O)C(CCCN)NC(=O)c1cccc(NC(=O)C(Cc2c[nH]c3ccccc23)NC(=O)C(CCCN)NC(=O)C(N)Cc2c[nH]c3ccccc23)c1)C(N)=O (stereo unspecified) (H-W[Orn]W[3Abz][Orn][Orn]-NH2; configuration not given here)	20 (≈ 23.5 µM)	175	450	18	–	–	–	–	–	–	24.782	70 (≈ 82.3 µM)	75 (≈ 88.1 µM)	25 (≈ 29.4 µM)	40 (≈ 47 µM)	25 (≈ 29.4 µM)
NCCCC(NC(=O)C(Cc1c[nH]c2ccccc12)NC(=O)c1cccc(NC(=O)C(CCCN)NC(=O)C(CCCN)NC(=O)C(N)Cc2c[nH]c3ccccc23)c1)C(N)=O (stereo unspecified) (H-W[Orn][Orn][3Abz]W[Orn]-NH2; configuration not given here)	40 (≈ 47 µM)	170	500	12.5	–	–	–	–	–	–	24.193	75 (≈ 88.1 µM)	100 (≈ 118 µM)	40 (≈ 47 µM)	75 (≈ 88.1 µM)	50 (≈ 58.8 µM)
NCCCC(N)C(=O)NC(Cc1c[nH]c2ccccc12)C(=O)NC(Cc1c[nH]c2ccccc12)C(=O)Nc1cccc(C(=O)NC(CCCN)C(=O)NC(CCCN)C(N)=O)c1 (stereo unspecified) (H-[Orn]WW[3Abz][Orn][Orn]-NH2; configuration not given here)	50 (≈ 58.8 µM)	150	440	8.8	–	–	–	–	–	–	23.979	100 (≈ 118 µM)	100 (≈ 118 µM)	50 (≈ 58.8 µM)	100 (≈ 118 µM)	50 (≈ 58.8 µM)
NCCCC(N)C(=O)NC(Cc1c[nH]c2ccccc12)C(=O)Nc1cccc(C(=O)NC(Cc2c[nH]c3ccccc23)C(=O)NC(CCCN)C(N)=O)c1 (stereo unspecified) (H-[Orn]W[3Abz]W[Orn]-NH2; configuration not given here)	15 (≈ 20.4 µM)	190	> 500	> 28.6	–	–	–	–	–	–	24.231	50 (≈ 67.9 µM)	40 (≈ 54.3 µM)	17.5 (≈ 23.7 µM)	50 (≈ 67.9 µM)	20 (≈ 27.1 µM)
NCCCC(N)C(=O)NC(CCCN)C(=O)NC(Cc1c[nH]c2ccccc12)C(=O)NC(Cc1c[nH]c2ccccc12)C(=O)NC(CCCN)C(N)=O (stereo unspecified) (H-[Orn][Orn]WW[Orn]-NH2; configuration not given here)	100 (≈ 137 µM)	100	310	4.42	–	–	–	–	–	–	26.672	120 (≈ 164 µM)	150 (≈ 205 µM)	70 (≈ 95.6 µM)	100 (≈ 137 µM)	100 (≈ 137 µM)
NCCCC(N)C(=O)NC(CCCN)C(=O)NC(Cc1c[nH]c2ccccc12)C(=O)Nc1cccc(C(=O)NC(Cc2c[nH]c3ccccc23)C(=O)NC(CCCN)C(N)=O)c1 (stereo unspecified) (H-[Orn][Orn]W[3Abz]W[Orn]-NH2; configuration not given here)	12.5 (≈ 14.7 µM)	120	450	60	–	–	–	–	–	–	24.231	40 (≈ 47 µM)	50 (≈ 58.8 µM)	7.5 (≈ 8.81 µM)	40 (≈ 47 µM)	10.2 (≈ 12 µM)
